# Laboratory results reported in publication PMC9453980 (ACS Omega, 2022).
# Assays:
# [1] = test system: BaPif1 (Bacteroides sp. 2-1-16); experiment: fluorescence polarization
# HeLa cells [2] = experiment: RPA foci formation; format: cell-based, human
# Procedure, shortened: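 HeLa cells were seeded for 24 h, then treated with test agents for 24 h. They were fixed in 4% paraformaldehyde for 20 min, permeabilized with 0.3% Triton X-100 and blocked in 5% BSA. Cells were stained overnight at 4 °C for RPA2 and γH2AX, then with fluorescent secondaries and DAPI. Automated microscopy scored the percentage of RPA-foci-positive cells.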
# hPif1-HD [3] = biological target: T1, hPif1-HD (Homo sapiens, UniProt Q9H611); experiment: ATPase activity assay; format: biochemical
# T1 sequence (Q9H611 200-641): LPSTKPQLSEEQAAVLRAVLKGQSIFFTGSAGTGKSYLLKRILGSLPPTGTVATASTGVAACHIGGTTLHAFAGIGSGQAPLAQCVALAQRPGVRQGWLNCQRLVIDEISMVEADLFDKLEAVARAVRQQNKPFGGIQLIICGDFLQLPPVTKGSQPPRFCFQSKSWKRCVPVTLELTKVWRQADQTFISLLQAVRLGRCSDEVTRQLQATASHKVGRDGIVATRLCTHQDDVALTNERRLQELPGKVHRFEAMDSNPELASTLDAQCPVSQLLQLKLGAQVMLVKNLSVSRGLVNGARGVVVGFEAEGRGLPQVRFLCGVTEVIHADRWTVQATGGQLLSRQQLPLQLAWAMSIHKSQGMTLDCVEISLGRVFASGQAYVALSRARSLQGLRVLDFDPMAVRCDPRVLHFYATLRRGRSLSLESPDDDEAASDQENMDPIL
# Procedure, shortened: (§1)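 ATP depletion (luciferase) assay. BaPif1 (GST fusion expressed in E. coli BL21(DE3), tag cleaved) or hPif1 helicase domain (aa200-641, N-terminal His6, E. coli BL21(DE3)), at 0.1 mg/mL. Protein was preincubated with a compound dilution series for 30 min at 25 °C in 20 mM Tris-HCl pH 7.5, 150 mM NaCl, 5 mM MgCl2, 5% DMSO final. 100 nM ssDNA and 100 nM ATP were added, 10 min at 25 °C, then stopped with NaOH. Remaining ATP was read as firefly luciferase luminescence.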
# BaPif1 [4] = experiment: F-EMSA assay of BaPif1-dT12 interaction; format: binding, Bacteroides sp. 2-1-16
# "Cys-conserved" kinases = conditions: 10 μM TD, panel of 68 kinases; cited from earlier work
# hPif1-HD [5] = biological target: T1, hPif1-HD; experiment: FP assay of DNA-binding activity
# Procedure, shortened: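 Fluorescence polarization read at ex 480/em 520 nm. The hPif1 helicase domain (aa200-641, His6-tagged) was at 10 μM with 0.5 μM FAM-labelled DNA and a titration of test compound. Buffer was 25 mM Tris-HCl pH 7.5, 5 mM MgCl2, with no DTT. IC50 was obtained by fitting the binding curves.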
# BaPif1 [6] = experiment: Filtration-dilution reversibility experiment; format: biochemical, Bacteroides sp. 2-1-16; conditions: 50 μM compound, three filtration and dilution cycles, 1000-fold dilution
# Procedure, shortened: (§2)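 Reversibility test. Wild-type or C380A BaPif1 at 0.1 mg/mL in ATPase buffer was incubated 30 min with 5% DMSO or 50 μM compound in 5% DMSO. It was concentrated on a 10 kDa cut-off centrifugal filter and the retentate diluted 10-fold with buffer. This was done three times (1000-fold total). Residual ATPase activity was then measured by the luciferase ATP assay and expressed as percent inhibition.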
# BaPif1 C234A mutant = experiment: FP assay of DNA-binding activity, C234A mutant; set-up: species or system Bacteroides sp. 2-1-16
# GSK-3β = conditions: cited from earlier work
# BaPif1 [7] = experiment: ATPase activity assay; format: biochemical, Bacteroides sp. 2-1-16; conditions: read-out: IC50, inhibition of ATPase activity of BaPif1
# Procedure, shortened: as §1
# BaPif1 [8] = experiment: Helicase; format: biochemical, Bacteroides sp. 2-1-16; conditions: gel-based titration
# BaPif1 C380A mutant [9] = experiment: Filtration-dilution reversibility experiment, C380A mutant; format: biochemical, Bacteroides sp. 2-1-16; conditions: filtration experiments
# Procedure, shortened: as §2
# hPif1-HD [10] = biological target: T1, hPif1-HD; experiment: Helicase; format: biochemical; conditions: 20 μM hPif1-HD, 20 bp dsDNA with 5′ dT55 tail
# BaPif1 C380A mutant [11] = experiment: FP assay of DNA-binding activity, C380A mutant; set-up: species or system Bacteroides sp. 2-1-16
# Procedure, shortened: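 FP competition with FAM-labelled DNA in 25 mM Tris-HCl pH 7.5, 5 mM MgCl2 (ex 480/em 520 nm). The C380A point mutant was made by PCR mutagenesis and purified as for wild type, and was compared with wild-type BaPif1. Each protein was held with 50 μM test compound across a range of DTT concentrations to give dose-response curves.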
# HeLa cells [12] = experiment: Western blot of Pif1, RPA2 and γH2AX; format: cell-based, human; conditions: 10 μM TD combined with 2.5 mM HU
# Procedure, shortened: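 HeLa lysates were made in RIPA buffer with protease inhibitor at 4 °C and quantified by BCA. 10−30 μg per lane was run on SDS-PAGE and blotted to PVDF. Membranes were blocked 1 h in 5% milk and probed overnight at 4 °C for Pif1, RPA2, γH2AX and GAPDH (loading control). HRP anti-mouse secondary (1:5000, 1 h) and ECL detection followed.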
molecule,measurement,setting,value
TTTTTTTTTTTTTTTTTT [FAM-dT18],Kd,[1],7 µM
"NC(=O)NO [HU, hydroxyurea]",Induction of RPA foci formation,HeLa cells [2]; 2.5 mM HU,efficiently induce RPA foci formation
"O=c1sn(-c2cccc3ccccc23)c(=O)n1Cc1ccccc1 [TD, Tideglusib]",IC50,hPif1-HD [3],2.5 ± 0.1 µM
same,"Blocking of ssDNA binding to BaPif1 (F-EMSA), in words",BaPif1 [4],could block the binding of single-stranded DNA (ssDNA) to the BaPif1 protein
same,"Number of ""Cys-conserved"" kinases significantly inhibited","""Cys-conserved"" kinases",10 of the 26
same,IC50,hPif1-HD [5],5.79 ± 0.6 µM
same,Reversibility of inhibition of BaPif1 ATPase activity after filtration-dilution,BaPif1 [6],irreversible
same,Sensitivity of C234A mutant to the compound compared with wild-type,BaPif1 C234A mutant,little change
same,Reversibility of GSK-3β inhibition,GSK-3β,irreversibly
same,IC50,BaPif1 [7],2.3 ± 0.13 µM
same,Concentration at which unwinding (helicase) activity of BaPif1 was inhibited,BaPif1 [8],4 µM
same,Reversibility of inhibition of C380A ATPase activity after filtration,BaPif1 C380A mutant [9],reversible
same,Reduction of RPA foci formation,"HeLa cells [2]; 10 μM TD combined with 2.5 mM HU, 24 h",20%
same,Concentration at which helicase activity of hPif1-HD was inhibited,hPif1-HD [10],7.8 µM
same,Sensitivity of C380A mutant to the compound compared with wild-type,BaPif1 C380A mutant [11],less sensitive
same,Protein level of Pif1 and RPA,HeLa cells [12],did not alter
same,Protein level of γH2AX,HeLa cells [12],slightly decreased
